Test results published in ChEMBL document CHEMBL4196069 (Eur J Med Chem, 2018).
pIC50: −log10 of the molar value. Active and inactive are the calls of the source. No cut-off for these calls is given here.

Tests used:
Bel-7402 [1] = experiment: Induction of mitochondrial membrane depolarization in human Bel7402 cells assessed as cell with intact mitochondrial membrane potential at 0.5 uM after 24 to 48 hrs by JC-1 staining based flow cytometric analysis (reference value: 98.83%); assay type: functional
Bel-7402 [2] = experiment: Induction of mitochondrial membrane depolarization in human Bel7402 cells assessed as cells with mitochondrial membrane potential loss at 0.125 uM after 24 to 48 hrs by JC-1 staining based flow cytometric analysis (reference value: 6.17%); assay type: functional
Bel-7402 [3] = experiment: Induction of mitochondrial membrane depolarization in human Bel7402 cells after 24 to 48 hrs by JC1 staining based flow cytometric analysis; assay type: functional, cell-based
Bel-7402 [4] = experiment: Induction of apoptosis in human Bel7402 cells assessed as late apoptotic cells at 0.125 uM after 72 hrs by Annexin V-FITC/propidium iodide staining based flow cytometry (reference value: 2.82%); assay type: functional
Bel-7402 [5] = experiment: Cell cycle arrest in human Bel7402 cells assessed as accumulation at G1 phase after 72 hrs by propidium iodide staining-based flow cytometric method; assay type: functional
Bel-7402 [6] = experiment: Induction of apoptosis in human Bel7402 cells assessed as late apoptotic cells at 0.25 uM after 72 hrs by Annexin V-FITC/propidium iodide staining based flow cytometry (reference value: 2.82%); assay type: functional
Bel-7402 [7] = experiment: Cell cycle arrest in human Bel7402 cells assessed as accumulation at S phase at 0.5 uM after 72 hrs by propidium iodide staining-based flow cytometric method (reference value: 37.02%); assay type: functional
Bel-7402 [8] = experiment: Induction of apoptosis in human Bel7402 cells assessed as necrotic cells at 0.25 uM after 72 hrs by Annexin V-FITC/propidium iodide staining based flow cytometry (reference value: 13.05%); assay type: functional
L02 = experiment: Antiproliferative activity against human LO2 cells after 72 hrs by MTT assay; assay type: cell-based; details: L02, 72 h
Outline: (§1)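 Cells pre-incubated 24 h at 37 °C in humidified 5% CO2, then exposed to compounds for 72 h. MTT (5 mg/mL) was added for 4 h, formazan was dissolved in DMSO, and OD was read at 570 nm. Vehicle control was 0.1% DMSO. IC50 was calculated from inhibition ratios as the mean ± SD of three independent experiments.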

Bel-7402 [9] = experiment: Induction of apoptosis in human Bel7402 cells assessed as reduction in number of adherent cells at 0.125 to 0.25 uM after 48 hrs by Hoechst 33258 staining based fluorescent microscopic method; assay type: functional, cell-based
Outline: (§2)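 Bel-7402 cells were seeded and grown 24 h, treated at 0.125, 0.25 and 0.5 µM for 48 h, then harvested by mild trypsinization and washed in PBS. They were stained with Hoechst 33258 for 15 min at room temperature in the dark and examined by fluorescence microscopy with a DAPI filter. Untreated cells served as control.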

Bel-7402 [10] = experiment: Induction of mitochondrial membrane depolarization in human Bel7402 cells assessed as cells with mitochondrial membrane potential loss at 0.25 uM after 24 to 48 hrs by JC-1 staining based flow cytometric analysis (reference value: 6.17%); assay type: functional
Bel-7402 [11] = experiment: Induction of mitochondrial membrane depolarization in human Bel7402 cells assessed as cell with intact mitochondrial membrane potential at 0.125 uM after 24 to 48 hrs by JC-1 staining based flow cytometric analysis (reference value: 98.83%); assay type: functional
Bel-7402 [12] = experiment: Upregulation of p53 level in human Bel7402 cells after 72 hrs by Western blot analysis; assay type: functional, cell-based
Outline: (§3)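 Bel-7402 cells were treated for 72 h at the indicated concentrations (0.125–0.5 µM) and lysed. Lysates were cleared at 14,000 g for 10 min at 4 °C, and 25 µg protein per lane was run on 10% SDS-PAGE and transferred to nitrocellulose. Membranes were blocked in 5% milk, probed overnight at 4 °C with monoclonal antibodies, and detected by ECL. Densitometry was normalized to GAPDH.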

[13] = Selectivity index, ratio of IC50 for human LO2 cells to IC50 for human Bel7402 cells; assay type: toxicity; details: LO2 cells versus Bel7402 cells, read-out: Ratio IC50
Outline: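 Selectivity index = IC50(L-O2)/IC50(Bel-7402), both IC50s from the 72 h MTT assay (mean of three independent experiments).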

Bel-7402 [14] = experiment: Induction of apoptosis in human Bel7402 cells assessed as viable cells at 0.5 uM after 72 hrs by Annexin V-FITC/propidium iodide staining based flow cytometry (reference value: 82.48%); assay type: functional; details: Bel-7402, 72 h, read-out: Activity
Bel-7402 [15] = experiment: Cell cycle arrest in human Bel7402 cells assessed as accumulation at G2/M phase at 0.125 uM after 72 hrs by propidium iodide staining-based flow cytometric method (reference value: 23.71%); assay type: functional
Bel-7402 [16] = experiment: Induction of apoptosis in human Bel7402 cells assessed as rupture of cell membrane at 0.5 uM after 48 hrs by Hoechst 33258 staining based fluorescent microscopic method; assay type: functional; outline: as §2
PC-3 = experiment: Antiproliferative activity against human PC3 cells after 72 hrs by MTT assay; assay type: functional, cell-based; details: PC-3, 72 h; outline: as §1
Bel-7402 [17] = experiment: Induction of apoptosis in human Bel7402 cells assessed as necrotic cells at 0.125 uM after 72 hrs by Annexin V-FITC/propidium iodide staining based flow cytometry (reference value: 13.05%); assay type: functional
Bel-7402 [18] = experiment: Upregulation of caspase-9 level in human Bel7402 cells at 0.125 to 0.5 uM after 72 hrs by Western blot analysis; assay type: functional, cell-based; outline: as §3
Bel-7402 [19] = experiment: Cell cycle arrest in human Bel7402 cells assessed as accumulation at G1 phase at 0.5 uM after 72 hrs by propidium iodide staining-based flow cytometric method (reference value: 39.28%); assay type: functional
Bel-7402 [20] = experiment: Antiproliferative activity against human Bel7402 cells after 72 hrs by MTT assay; assay type: functional, cell-based; details: Bel-7402, 72 h; outline: as §1
Bel-7402 [21] = experiment: Induction of apoptosis in human Bel7402 cells assessed as nuclear fragmentation at 0.5 uM after 48 hrs by Hoechst 33258 staining based fluorescent microscopic method; assay type: functional, cell-based; outline: as §2
Bel-7402 [22] = experiment: Induction of apoptosis in human Bel7402 cells assessed as cell shrinkage at 0.125 to 0.25 uM after 48 hrs by Hoechst 33258 staining based fluorescent microscopic method; assay type: functional; outline: as §2
Bel-7402 [23] = experiment: Induction of apoptosis in human Bel7402 cells assessed as chromatin condensation at 0.125 to 0.25 uM after 48 hrs by Hoechst 33258 staining based fluorescent microscopic method; assay type: functional, cell-based; outline: as §2
HL-60 = experiment: Antiproliferative activity against human HL60 cells after 72 hrs by MTT assay; assay type: functional, cell-based; details: HL-60, 72 h; outline: as §1
Bel-7402 [24] = experiment: Induction of apoptosis in human Bel7402 cells assessed as viable cells at 0.25 uM after 72 hrs by Annexin V-FITC/propidium iodide staining based flow cytometry (reference value: 82.48%); assay type: functional; details: Bel-7402, 72 h, read-out: Activity
Bel-7402 [25] = experiment: Cell cycle arrest in human Bel7402 cells assessed as accumulation at S phase at 0.25 uM after 72 hrs by propidium iodide staining-based flow cytometric method (reference value: 37.02%); assay type: functional
Bel-7402 [26] = experiment: Induction of apoptosis in human Bel7402 cells assessed as necrotic cells at 0.5 uM after 72 hrs by Annexin V-FITC/propidium iodide staining based flow cytometry (reference value: 13.05%); assay type: functional
Bel-7402 [27] = experiment: Cell cycle arrest in human Bel7402 cells assessed as accumulation at G2/M phase at 0.25 uM after 72 hrs by propidium iodide staining-based flow cytometric method (reference value: 23.71%); assay type: functional

Structure (SMILES): C[C@H]1CCC/C=C/[C@@H]2C[C@H](O)C[C@H]2[C@H](OC(=O)c2ccc(N(CCCl)CCCl)cc2)/C=C/C(=O)O1
- Activity (Bel-7402 [1]): 56.15%
- Activity (Bel-7402 [2]): 16.06%
- Activity (Bel-7402 [3]): Dose-dependent effect
- Activity (Bel-7402 [4]): 5.47%
- Activity (Bel-7402 [5]): Dose-dependent effect
- Activity (Bel-7402 [6]): 11.26%
- Activity (Bel-7402 [7]): 30.14%
- Activity (Bel-7402 [8]): 3.21%
- pIC50 (L02): 5.01
- Activity (Bel-7402 [9]): Active
- Activity (Bel-7402 [10]): 29.5%
- Activity (Bel-7402 [11]): 83.63%
- Activity (Bel-7402 [12]): Dose-dependent effect
- selectivity ratio [13]: 38.9
- viability at 0.5 µM (Bel-7402 [14]): 38.5%
- Activity (Bel-7402 [15]): 19.92%
- Activity (Bel-7402 [16]): Active
- pIC50 (PC-3): 5.03
- Activity (Bel-7402 [17]): 3.45%
- Activity (Bel-7402 [18]): Active
- Activity (Bel-7402 [19]): 58.17%
- pIC50 (Bel-7402 [20]): 6.60
- Activity (Bel-7402 [21]): Active
- Activity (Bel-7402 [22]): Active
- Activity (Bel-7402 [23]): Active
- pIC50 (HL-60): 5.35
- viability at 0.25 µM (Bel-7402 [24]): 62.9%
- Activity (Bel-7402 [25]): 32.48%
- Activity (Bel-7402 [26]): 3.87%
- Activity (Bel-7402 [27]): 13.27%
